Experimental data: ChEMBL document CHEMBL4673221, “Furanoflavones pongapin and lanceolatin B blocks the cell cycle and induce senescence in CYP1A1-overexpressing breast cancer cells” (Bioorg Med Chem, 2018)
Active and inactive are the calls of the source. No cut-off for these calls is given here.

Tests used:
Cytochrome P450 2A6 = biological target: T1, Cytochrome P450 2A6 (Homo sapiens, UniProt P11509); assay: Inhibition of human CYP2A6 expressed in Sacchrosomes by fluorescence based assay; format: ADME
T1 sequence (P11509 whole entry): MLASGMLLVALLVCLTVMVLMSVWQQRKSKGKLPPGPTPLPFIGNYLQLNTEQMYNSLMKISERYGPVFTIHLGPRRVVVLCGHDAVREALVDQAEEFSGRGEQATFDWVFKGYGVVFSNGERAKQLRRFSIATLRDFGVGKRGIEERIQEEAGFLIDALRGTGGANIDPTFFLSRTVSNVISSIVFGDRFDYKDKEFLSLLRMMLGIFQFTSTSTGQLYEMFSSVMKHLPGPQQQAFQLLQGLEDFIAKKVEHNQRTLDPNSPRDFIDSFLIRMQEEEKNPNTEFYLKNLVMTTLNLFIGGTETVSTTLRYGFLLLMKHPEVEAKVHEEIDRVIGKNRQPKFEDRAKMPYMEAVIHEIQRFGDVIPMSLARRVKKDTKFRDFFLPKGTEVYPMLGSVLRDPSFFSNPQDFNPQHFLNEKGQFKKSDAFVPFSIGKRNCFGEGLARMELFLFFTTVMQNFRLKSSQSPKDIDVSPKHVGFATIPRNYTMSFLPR

Cytochrome P450 1A1 [1] = biological target: T2, Cytochrome P450 1A1 (Homo sapiens, UniProt P04798); assay: Inhibition of human CYP1A1 expressed in human HEK293 cells using 7-ethoxyresorufin as substrate preincubated for 30 mins followed by substrate additon and measured after 60 mins by fluorescence based assay; format: cell-based
T2 sequence (P04798 whole entry): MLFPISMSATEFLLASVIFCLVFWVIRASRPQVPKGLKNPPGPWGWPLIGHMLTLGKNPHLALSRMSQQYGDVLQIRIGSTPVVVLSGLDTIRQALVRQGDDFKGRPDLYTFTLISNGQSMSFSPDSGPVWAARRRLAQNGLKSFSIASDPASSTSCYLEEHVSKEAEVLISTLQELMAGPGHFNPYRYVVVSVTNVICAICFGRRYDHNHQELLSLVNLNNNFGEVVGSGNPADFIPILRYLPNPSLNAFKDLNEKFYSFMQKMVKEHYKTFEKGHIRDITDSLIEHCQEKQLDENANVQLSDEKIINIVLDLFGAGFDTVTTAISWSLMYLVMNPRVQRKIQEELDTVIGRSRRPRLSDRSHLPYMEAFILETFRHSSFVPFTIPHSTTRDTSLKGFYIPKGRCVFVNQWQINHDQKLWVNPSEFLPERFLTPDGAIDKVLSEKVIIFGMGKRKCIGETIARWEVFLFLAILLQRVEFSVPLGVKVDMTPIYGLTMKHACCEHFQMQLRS
Summary of the method: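 The assay used live recombinant human HEK293 cells grown in suspension, each cell line expressing a single CYP (CYP1A1 or CYP1B1). Percent inhibition was read at 10 μM, and IC50 values were determined. Values are mean ± SD of three independent experiments. Alpha-naphthoflavone served as the reference inhibitor.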

MCF7 = assay: Cell cycle arrest in human MCF-7 cells over expressing CYP1A1 assessed as down regulation of CyclinD1 after 24 hrs by western blotting assay; format: functional, cell-based
Summary of the method: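 Cyclin D1 was detected by Western blot, with β-tubulin as loading control. Untreated cells served as control.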

Cytochrome P450 1A1 [2] = biological target: T2, Cytochrome P450 1A1; assay: Inhibition of human CYP1A1 expressed in HEK293 cells assessed as reduction in CYP1A1 mediated […] induced-toxicity by measuring EC50 at 3 times of IC50 concentration by MTT assay relative to control; format: cell-based; parameters: scale not given: the % may be the effect or the level left
Summary of the method: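 Adherent HEK293 cells transfected with pcDNA3.1/hCYP1A1 were exposed to B[a]P over 0.05–100 µM, with inhibitor at 3x its IC50 from the suspension HEK293-CYP1A1 assay. The EC50 of B[a]P for cell growth inhibition was derived. Cells transfected with empty plasmid were used for comparison. Values are mean and SD of three independent experiments.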

Homo sapiens [3] = species: Homo sapiens; assay: Selectivity ratio IC50 for inhibition of human CYP1B1 expressed in sacchrosomes toIC50 for Inhibition of CYP1A1 expressed in sacchrosomes
Homo sapiens [4] = species: Homo sapiens; assay: Selectivity ratio IC50 for inhibition of human CYP1A2 expressed in sacchrosomes toIC50 for Inhibition of CYP1A1 expressed in sacchrosomes

Row | Structure (SMILES) | IC50 (Cytochrome P450 2A6) | IC50 (Cytochrome P450 1A1 [1]) | Activity (MCF7) | Activity (Cytochrome P450 1A1 [2]) | Ratio IC50 (Homo sapiens [3]) | Ratio IC50 (Homo sapiens [4])
1 | O=c1cc(-c2ccccc2)oc2c1ccc1occc12 [LANCEOLATIN B] | > 20 µM | 0.02 µM | Active | 100% | – | –
2 | COc1c(-c2ccc3c(c2)OCO3)oc2c(ccc3occc32)c1=O [PONGAPIN] | > 20 µM | 0.02 µM | Active | 100% | 52 | 13
